The test system of data set [1] is Jurkat. In words: Percent inhibition of Ca+2 influx in jurkat T cells at 50 uM concentration. It counts as functional. The following applies: Homo sapiens. The method in brief: (§1)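 Jurkat cells loaded with 2 μM Fluo-3 AM plus Pluronic F127 for 1 h at room temperature, washed, resuspended in HBSS with 10 mM HEPES pH 7.5. 4 × 10^6 cells per cuvette equilibrated to 37 °C; compound added 80 s before TCR cross-linking with 2 μg mouse anti-human CD3. Cytoplasmic calcium followed by fluorescence over time; EC50 from percent of control fluorescence at six doses.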

Data set [2] relates to Jurkat. In words: Percent Inhibition of Ca+2 influx in jurkat T cells at 50 uM concentration. It counts as functional. The following applies: Homo sapiens. The gist of the method:
as §1

For data set [3], the species on record is Homo sapiens. In words: Percent permeated in 3 hours in Caco-2 model. It counts as ADME, organism-based. The conditions noted are these: caco-2, 3 h. The gist of the method: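 Caco-2 monolayers on collagen-coated polycarbonate filters, grown up to 25 days (passages 23–50). Cells equilibrated in HBSS pH 7.4 for 30 min at 37 °C. Drug applied apically at 0.01–0.1 mM final in HBSS at 37 °C, 5% CO2. Basolateral samples taken at intervals; cumulative amount plotted against time. Mannitol used to check monolayer integrity; mass balance >90%; at least triplicates.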
In general terms: Caco-2 monolayers are a common model of the intestinal barrier.

A short description of data set [4]: Inhibition of IL-2 production in CD4+T cells. The following applies: Homo sapiens, CD4+ T cell. It counts as functional, cell-based. The method in brief: (§2)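 Purified human CD4+ T cells (5 × 10^4/well) in RPMI 1640 with 1% FBS. Compound diluted from DMSO stock, preincubated 1 h at 37 °C. Cells activated with 0.12 ng/well anti-CD3, 100 ng/well anti-CD28 and anti-mouse IgG magnetic beads, then incubated overnight at 37 °C, 5% CO2. Secreted IL-2 in supernatant measured by ELISA.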

Data set [5] is described as follows: Inhibition of proliferation of CD4+T cells. It counts as functional, cell-based. The conditions noted are these: Homo sapiens, CD4+ T cell. The method in brief: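 Human CD4+ T cells, 5 × 10^4/well, preincubated with compound for 1 h at 37 °C. Stimulated with anti-CD3, anti-CD28 and anti-mouse IgG beads. Pulsed 48 h after activation with 0.5 μCi/well [3H]-thymidine, incubated a further 18 h at 37 °C, harvested, and incorporated radioactivity counted.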

Data set [6] concerns the target Tyrosine-protein kinase Lck (Homo sapiens, UniProt P06239). Nature of the data set: Binding affinity for p56lck SH2 domain site.
Data set [7] relates to Jurkat. In words: Inhibition of Ca+2 influx in jurkat T cells. It counts as functional, cell-based. The following applies: Homo sapiens. The gist of the method:
as §1

Data set [8] can be described thus: Inhibition of IL-2 production from CD4+T cells. The following applies: Homo sapiens, CD4+ T cell. It counts as functional, cell-based. The method in brief:
as §2

These results are taken from ChEMBL document CHEMBL1134536, “Nonpeptidic, monocharged, cell permeable ligands for the p56lck SH2 domain” (J Med Chem, 2001).

Chain of Tyrosine-protein kinase Lck (P06239 whole entry, the tested form may be a part): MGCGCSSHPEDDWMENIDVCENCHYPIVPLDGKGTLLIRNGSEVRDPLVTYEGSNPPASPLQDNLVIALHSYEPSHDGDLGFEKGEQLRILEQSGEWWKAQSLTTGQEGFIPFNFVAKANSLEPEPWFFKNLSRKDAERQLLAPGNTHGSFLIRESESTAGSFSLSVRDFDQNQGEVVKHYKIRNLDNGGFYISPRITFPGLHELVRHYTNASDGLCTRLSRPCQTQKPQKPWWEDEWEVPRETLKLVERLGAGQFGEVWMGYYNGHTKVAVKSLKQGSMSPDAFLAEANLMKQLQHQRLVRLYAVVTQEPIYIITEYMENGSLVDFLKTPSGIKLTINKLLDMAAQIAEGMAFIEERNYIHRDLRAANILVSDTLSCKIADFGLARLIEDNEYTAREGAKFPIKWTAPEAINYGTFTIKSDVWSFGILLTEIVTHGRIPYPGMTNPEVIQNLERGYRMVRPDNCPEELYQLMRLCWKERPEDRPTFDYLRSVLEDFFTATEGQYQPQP

Take `COc1ccc(Cn2ccc(C)c(NC(=O)[C@@H](Cc3ccc(C(C)(C)C(=O)O)cc3)NC(=O)C(C)(C)c3ccc4ccccc4c3)c2=O)cc1`: the inhibition at 50 µM in data set [1] stood at 29%; in data set [2], 57%. In data set [3], the Permeated worked out at 16%. The results for the EC50 in data set [4] and in data set [5] were 11.3 µM and 16.6 µM, respectively.

For `COc1ccc(Cn2cccc(NC(=O)C(Cc3ccc(CC(=O)O)cc3)NC(=O)Cc3cccc4ccccc34)c2=O)cc1` (centres undefined), in data set [6], the Kd was 23 µM. Besides, the Permeated in data set [3] was 1.3%.

`COc1ccc(Cn2ccc(C)c(NC(=O)[C@H](Cc3ccc(C(C)(C)C(=O)O)cc3)NC(=O)C(C)(C)c3ccc4ccccc4c3)c2=O)cc1` returned a Permeated in data set [3] of 21%. For the same compound, the figures for the EC50 in data set [5], in data set [7] and in data set [8] were 8.7 µM, 10.1 µM and 9.4 µM, respectively.

For the compound `COc1ccc(CNC(=O)[C@H](CCC(=O)O)NC(=O)[C@H](Cc2ccc(CC(=O)O)cc2)NC(=O)Cc2cccc3ccccc23)cc1`, the Permeated in data set [3] came out at 0.3%. In addition, the EC50 in data set [7] is greater than 100 µM.

In data set [6], `COc1ccc(Cn2ccc(C)c(NC(=O)C(Cc3ccc(CC(=O)O)cc3)NC(C)=O)c2=O)cc1` (centres undefined) displayed a Kd of 7 µM. The compound also registered a Permeated in data set [3] of 0.4%.

In data set [6], `COc1ccc(Cn2ccc(C)c(NC(=O)C(Cc3ccc(CC(=O)O)cc3)NC(=O)Cc3cccc4ccccc34)c2=O)cc1` (centres undefined) had a Kd of 1.3 µM. The compound further showed a Permeated in data set [3] of 0.3%. This compound also had an EC50 in data set [7] greater than 100 µM.

The compound `COc1ccc(Cn2ccc(C)c(NC(=O)C(Cc3ccc(C(C)(C)C(=O)O)cc3)NC(=O)Cc3cccc4ccccc34)c2=O)cc1` (racemic) came in with a Kd in data set [6] of 1.2 µM. This compound registered a Permeated in data set [3] of 0.4%. In addition, a half-maximal response in data set [7] (EC50) required 51 µM.

As to `COc1ccc(Cn2ccc(C)c(NC(=O)C(Cc3ccc(C(C)(C)C(=O)O)cc3)NC(=O)Cc3ccc4ccccc4c3)c2=O)cc1` (racemic), in data set [6], the Kd stood at 0.28 µM. The compound further registered a Permeated in data set [3] of 0.6%. The response in data set [7] was half-maximal at 30.5 µM (EC50).

One may read the inhibition as the share of the control response that was lost under treatment. Broadly, the EC50 is the concentration giving half of the maximal effect. A high value points to a less potent agent. In general, Kd refers to a measure of binding affinity in units of concentration.
